The values below come from ChEMBL document CHEMBL1141689, “Synthesis and biological evaluation of 2-amino-3-(3',4',5'-trimethoxybenzoyl)-6-substituted-4,5,6,7-tetrahydrothieno[2,3-c]pyridine derivatives as antimitotic agents and inhibitors of tubulin polymerization” (Bioorg Med Chem Lett, 2008).

pIC50: −log10 of the molar value.

For test [1], the species on record is Bos taurus. The test can be described thus: Displacement of [3H]colchicine from bovine brain tubulin at 5 uM.
Test [2] in a line: Antiproliferative activity against human Molt4/C8 cells. The conditions noted are these: MOLT-4. The format is functional, cell-based.
For test [3], the species on record is Bos taurus. The test can be described thus: Displacement of [3H]colchicine from bovine brain tubulin at 1 uM.
Test [4] can be described thus: Inhibition of tubulin polymerization.
In the next test the test system is L1210. In words: Antiproliferative activity against mouse L1210 cells. The format is functional, cell-based.
Test [5] deals with K562. In words: Cell cycle arrest in human K562 cells assessed as accumulation at G2/M phase at 70 nM after 24 hrs using propidium iodide staining by flow cytometry. The format is functional.
The next test relates to FM3A. In words: Antiproliferative activity against mouse FM3A cells. The test is classed as functional, cell-based.
The test system of test [6] is K562. The test can be described thus: Cell cycle arrest in human K562 cells assessed as accumulation at S phase at 70 nM after 24 hrs using propidium iodide staining by flow cytometry. The format is functional.
The subject of test [7] is K562. In words: Cell cycle arrest in human K562 cells assessed as accumulation at G0/G1 phase at 70 nM after 24 hrs using propidium iodide staining by flow cytometry. The test is classed as functional.
Test [8] relates to K562. In words: Cell cycle arrest in human K562 cells assessed as accumulation at sub G0/G1 phase at 70 nM after 24 hrs using propidium iodide staining by flow cytometry. The format is functional.
The next test relates to CCRF-CEM. The test can be described thus: Antiproliferative activity against human CEM cells. The format is cell-based.
Test [9] has as its system K562. In words: Cell cycle arrest in human K562 cells assessed as accumulation at G2/M phase at 500 nM after 24 hrs using propidium iodide staining by flow cytometry. The test is classed as functional. In outline:
(§1)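 K562 leukaemia cells were cultured 24 h with compound or without compound as a control, then washed once in ice-cold PBS. They were resuspended at 1 × 10^6/mL in hypotonic propidium iodide (50 μg/mL) in 0.1% sodium citrate with 0.03% (v/v) Nonidet P-40 and incubated 30 min. DNA content was read by flow cytometry as single-parameter histograms, and cell-cycle phase distribution was modelled from them.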

For test [10], the system named is K562. In words: Cell cycle arrest in human K562 cells assessed as accumulation at G0/G1 phase at 500 nM after 24 hrs using propidium iodide staining by flow cytometry. The test is classed as functional. In outline: as §1
Test [11] relates to K562. The test can be described thus: Cell cycle arrest in human K562 cells assessed as accumulation at S phase at 500 nM after 24 hrs using propidium iodide staining by flow cytometry. The test is classed as functional. In outline:
as §1

For test [12], the system named is K562. The test can be described thus: Cell cycle arrest in human K562 cells assessed as accumulation at sub G0/G1 phase at 500 nM after 24 hrs using propidium iodide staining by flow cytometry. The test is classed as functional. In outline: as §1
The subject of test [13] is K562. The test can be described thus: Cell cycle arrest in human K562 cells assessed as accumulation at G2/M phase at 80 nM after 24 hrs using propidium iodide staining by flow cytometry. The test is classed as functional. In outline: as §1
The test system of test [14] is K562. In words: Cell cycle arrest in human K562 cells assessed as accumulation at G0/G1 phase at 80 nM after 24 hrs using propidium iodide staining by flow cytometry. The format is functional. In outline:
as §1

In test [15] the test system is K562. In words: Cell cycle arrest in human K562 cells assessed as accumulation at S phase at 80 nM after 24 hrs using propidium iodide staining by flow cytometry. The format is functional. The method in brief: as §1
The subject of test [16] is K562. The test can be described thus: Cell cycle arrest in human K562 cells assessed as accumulation at sub G0/G1 phase at 80 nM after 24 hrs using propidium iodide staining by flow cytometry. The format is functional. In outline: as §1

Take `COc1ccc(/C=C\c2cc(OC)c(OC)c(OC)c2)cc1O` [COMBRETASTATIN A4]: the results for the Activity in the test filed under Bos taurus [1] and in the test filed under Bos taurus [3] were 99% and 90%, respectively. In test [2], this molecule showed a pIC50 of 8.80.

Take `COC(=O)N1CCc2c(sc(N)c2C(=O)c2cc(OC)c(OC)c(OC)c2)C1`: the Activity was determined as 84% in the test filed under Bos taurus [1]; 33% in the test on K562 [5]; 33% with K562 [6]; 34% in the test with K562 [7]; 11% with K562 [8]; 71% in the test filed under Bos taurus [3]. In addition, the pIC50 was 6.22 in [4]; 7.60 in the test with L1210; 7.35 in [2]; 7.34 in the test with FM3A; 7.05 with CCRF-CEM.

Take `CNC(=S)N1CCc2c(sc(N)c2C(=O)c2cc(OC)c(OC)c(OC)c2)C1`: the pIC50 is 5.31 in the test with L1210, 5.80 in test [2], 5.55 in the test with FM3A and 5.74 in the test with CCRF-CEM.

As for `COc1cc(C(=O)c2c(N)sc3c2CCN(C(=O)Nc2ccccc2)C3)cc(OC)c1OC`, the negative-log IC50 (pIC50) (in the test on L1210; in test [2]; in the test with FM3A; with CCRF-CEM) was < 5.00 each time.

With `COc1cc(C(=O)c2c(N)sc3c2CCN(C(=O)OCc2ccccc2)C3)cc(OC)c1OC`, the pIC50 with L1210 is < 5.00; in test [2], 5.12; with FM3A it was < 5.00; in the test with CCRF-CEM it was 5.08.

For `CCN1CCc2c(sc(N)c2C(=O)c2cc(OC)c(OC)c(OC)c2)C1`, the pIC50 in the test on L1210 was 5.68; in [2], 5.74; in the test on FM3A, 5.72; in the test with CCRF-CEM it was 5.77.

Regarding `COc1cc(C(=O)c2c(N)sc3c2CCN(C(C)=O)C3)cc(OC)c1OC`, the pIC50 in the test on L1210 was 5.41; in test [2], 5.96; in the test with FM3A it was 5.92; with CCRF-CEM, 5.85.

As for `CCCN1CCc2c(sc(N)c2C(=O)c2cc(OC)c(OC)c(OC)c2)C1`, the negative-log IC50 (pIC50) (in the test on L1210; in test [2]; in the test with FM3A; in the test with CCRF-CEM) was < 5.00 throughout.

With `CCNC(=S)N1CCc2c(sc(N)c2C(=O)c2cc(OC)c(OC)c(OC)c2)C1`, the pIC50 with L1210 was 5.17; in test [2] it was 5.32; in the test with FM3A, 5.16; with CCRF-CEM, 5.17.

For `COc1cc(C(=O)c2c(N)sc3c2CCN(C(=O)OC(C)(C)C)C3)cc(OC)c1OC`, the pIC50 (with L1210; in test [2]; in the test with FM3A; with CCRF-CEM) was < 5.00 throughout.

Turning to `COc1cc(C(=O)c2c(N)sc3c2CCN(C(=O)NCc2ccccc2)C3)cc(OC)c1OC`, the pIC50 (in the test with L1210; in test [2]; in the test on FM3A; in the test with CCRF-CEM) was < 5.00 throughout.

As for `CCCOC(=O)N1CCc2c(sc(N)c2C(=O)c2cc(OC)c(OC)c(OC)c2)C1`, the pIC50 in the test with L1210 is 5.96; in [2], 6.33; with FM3A, 5.85; in the test on CCRF-CEM it was 5.92.

For `COc1cc(C(=O)c2c(N)sc3c2CCN(C)C3)cc(OC)c1OC`, the pIC50 (in the test with L1210; in test [2]; in the test with FM3A; with CCRF-CEM) was < 5.00 each time.

On to `COc1cc(C(=O)c2c(N)sc3c2CCN(C(=S)NC(C)(C)C)C3)cc(OC)c1OC`, for which the negative logarithm of the IC50 (pIC50) (with L1210; in test [2]; in the test with FM3A; in the test with CCRF-CEM) was < 5.00 each time.

With `COc1cc(C(=O)c2c(N)sc3cnccc23)cc(OC)c1OC`, the Activity is 27% in the test filed under Bos taurus [1]; 54% in the test on K562 [9]; 19% with K562 [10]; 27% with K562 [11]; 14% in the test with K562 [12]. Besides, the pIC50 in the test on L1210 was 6.43; in [2], 6.47; with FM3A, 6.40; in the test on CCRF-CEM, 6.00.

`COc1cc(C(=O)c2c(N)sc3c2CCN(C(=O)OCC(C)C)C3)cc(OC)c1OC`: the pIC50 (with L1210; in [2]; in the test on FM3A; in the test with CCRF-CEM) was < 5.00 each time.

Regarding `COc1cc(C(=O)c2c(N)sc3c2CCN(C(=O)NC2CCCCC2)C3)cc(OC)c1OC`, the negative logarithm of the IC50 (pIC50) (with L1210; in test [2]; with FM3A; in the test on CCRF-CEM) was < 5.00 in each case.

As to `COc1cc(C(=O)c2c(N)sc3c2CCN(Cc2ccccc2)C3)cc(OC)c1OC`, the negative-log IC50 (pIC50) (with L1210; in [2]; with FM3A; in the test on CCRF-CEM) was < 5.00 each time.

Take `COc1cc(C(=O)c2c(N)sc3c2CCN(C(=O)Oc2ccccc2)C3)cc(OC)c1OC`: the pIC50 (with L1210; in test [2]; in the test on FM3A; in the test on CCRF-CEM) was < 5.00 in each case.

With `CCOC(=O)N1CCc2c(sc(N)c2C(=O)c2cc(OC)c(OC)c(OC)c2)C1`, the Activity in the test filed under Bos taurus [1] came out at 82%; with K562 [13], 40%; with K562 [14], 30%; in the test on K562 [15], 30%; in the test with K562 [16], 10%; in the test filed under Bos taurus [3], 67%. Besides, the pIC50 in test [4] is 6.22; in the test on L1210, 7.02; in [2], 6.54; in the test with FM3A it was 7.24; in the test on CCRF-CEM, 6.36.

As for `CCCCNC(=O)N1CCc2c(sc(N)c2C(=O)c2cc(OC)c(OC)c(OC)c2)C1`, the pIC50 (in the test on L1210; in test [2]; with FM3A; in the test with CCRF-CEM) was < 5.00 throughout.

For the molecule `COc1cc(C(=O)c2c(N)sc3c2CCN(C(=O)NCc2ccc(F)cc2)C3)cc(OC)c1OC`, the negative-log IC50 (pIC50) (with L1210; in test [2]; in the test on FM3A; in the test on CCRF-CEM) was < 5.00 in each case.

Consider `COc1cc(C(=O)c2c(N)sc3c2CCN(C(=O)NC(C)C)C3)cc(OC)c1OC`, for which the negative-log IC50 (pIC50) (with L1210; in [2]; in the test with FM3A; in the test with CCRF-CEM) was < 5.00 throughout.

For the molecule `COc1cc(C(=O)c2c(N)sc3ccccc23)cc(OC)c1OC`, the Activity in the test listed under Bos taurus [1] is 71%; in the test filed under Bos taurus [3] it was 25%. The pIC50 was 5.72 in test [4]; 7.05 with L1210; 7.14 in [2]; 7.00 with FM3A; 7.13 with CCRF-CEM.

Turning to `COc1cc(C(=O)c2c(N)sc3c2CCN(C(=S)NC2CCCCC2)C3)cc(OC)c1OC`, the pIC50 in the test with L1210 is 5.96; in test [2] it was 6.12; in the test on FM3A, 5.85.

With `COc1cc(C(=O)c2c(N)sc3c2CCN(C(=S)NC(C)C)C3)cc(OC)c1OC`, the pIC50 (in the test with L1210; in test [2]; in the test with FM3A; with CCRF-CEM) was < 5.00 each time.
